Laboratory results published in ChEMBL document CHEMBL2331099, “Design, synthesis and aromatase inhibitory activities of novel indole-imidazole derivatives” (Bioorg Med Chem Lett, 2013).

Tests used:
[1] = target: T1, Aromatase (Homo sapiens, UniProt P11511); experiment: Ratio of letrozole IC50 to compound IC50 for human placental microsome aromatase
T1 sequence (P11511 whole entry): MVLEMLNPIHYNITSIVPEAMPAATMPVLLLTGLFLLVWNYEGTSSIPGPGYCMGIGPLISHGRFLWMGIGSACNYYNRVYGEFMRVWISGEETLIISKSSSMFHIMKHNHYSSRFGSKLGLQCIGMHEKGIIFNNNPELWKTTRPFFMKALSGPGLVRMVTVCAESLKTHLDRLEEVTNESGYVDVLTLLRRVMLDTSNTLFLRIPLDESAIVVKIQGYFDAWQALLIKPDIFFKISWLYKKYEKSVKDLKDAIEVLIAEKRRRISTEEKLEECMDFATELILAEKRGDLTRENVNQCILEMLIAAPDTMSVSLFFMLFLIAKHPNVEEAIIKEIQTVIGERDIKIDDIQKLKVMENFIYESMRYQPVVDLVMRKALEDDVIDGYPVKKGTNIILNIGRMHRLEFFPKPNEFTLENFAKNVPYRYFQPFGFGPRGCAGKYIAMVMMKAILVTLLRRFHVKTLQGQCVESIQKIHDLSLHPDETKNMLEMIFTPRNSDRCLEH
Procedure, shortened: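 Both IC50s come from the human placental microsome aromatase assay with estrone measured by ELISA. Each IC50 is the mean of at least three experiments, each run in triplicate.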

[2] = target: T1, Aromatase; experiment: Inhibition of human placental microsome aromatase after 30 mins by ELISA
Procedure, shortened: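 Aromatase (P450 arom) source: human placental microsomes. Activity read as estrone formed, quantified by a commercial estrone enzyme immunoassay (ELISA). Values are means of at least three experiments, each run in triplicate.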

Compound	IC50 [2] [nM]	Ratio IC50 [1]
Cc1ccc2cc(Cn3ccnc3)n(-c3ccc(C#N)cc3)c2c1	27	0.612
Cc1ccc2cc(Cn3ccnc3)n(-c3ccccc3)c2c1	21.4	0.7728
COc1ccc(-n2c(Cn3ccnc3)cc3ccccc32)cc1	77.4	0.2137

More lines, main results first:

IC50 [2] [nM]	Compound	Ratio IC50 [1]
139	COc1ccc(-n2c(Cn3ccnc3)cc3ccc(C)cc32)cc1	0.1192
203	COc1ccc(-n2c(Cn3ccnc3)cc3ccc(Cl)cc32)cc1	0.0813
48.9	COc1ccc2cc(Cn3ccnc3)n(-c3ccc(F)cc3)c2c1	0.3378
